Assay results from ChEMBL document CHEMBL3046880, “Syntheses and herbicidal activities of novel triazolinone derivatives” (J Agric Food Chem, 2008).

Tests used:
Format in all cases: functional
Senna tora [1] = experiment: Herbicidal activity against Senna tora assessed as growth inhibition at 150 g of active ingredient/ha administered using post-emergence treatment measured 15 days post treatment protocol under greenhouse conditions
How it was run: (§1)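 Test agents were formulated as 100 g/L emulsified concentrates (DMF solvent, TW-80 emulsifier), diluted with water and sprayed postemergence on pot-grown weeds. Seeds were sown 1-3 cm deep in clay soil (pH 6.5, 1.6% organic matter, 37.3% clay, CEC […]) and grown at 15–30 °C in a greenhouse. Dicots were treated at the two-leaf stage. Untreated and DMF-treated plants served as controls. Activity was scored visually 15 days after treatment.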

Senna tora [2] = experiment: Herbicidal activity against Senna tora assessed as growth inhibition at 75 g of active ingredient/ha administered using post-emergence treatment measured 15 days post treatment protocol under greenhouse conditions; how it was run: as §1
Cerastium arvense [3] = experiment: Herbicidal activity against Cerastium arvense assessed as growth inhibition at 37.5 g of active ingredient/ha administered using post-emergence treatment measured 15 days post treatment protocol under greenhouse conditions; how it was run: as §1
Portulaca oleracea [4] = experiment: Herbicidal activity against Portulaca oleracea assessed as growth inhibition at 150 g of active ingredient/ha administered using post-emergence treatment measured 15 days post treatment protocol under greenhouse conditions; how it was run: as §1
Setaria viridis [5] = experiment: Herbicidal activity against Setaria viridis (green foxtail) assessed as growth inhibition at 37.5 g of active ingredient/ha administered using post-emergence treatment measured 15 days post treatment protocol under greenhouse conditions; how it was run: as §1
Senna tora [6] = experiment: Herbicidal activity against Senna tora assessed as growth inhibition at 37.5 g of active ingredient/ha administered using post-emergence treatment measured 15 days post treatment protocol under greenhouse conditions; how it was run: as §1
Amaranthus retroflexus [7] = experiment: Herbicidal activity against Amaranthus retroflexus assessed as growth inhibition at 150 g of active ingredient/ha administered using post-emergence treatment measured 15 days post treatment protocol under greenhouse conditions; how it was run: as §1
Portulaca oleracea [8] = experiment: Herbicidal activity against Portulaca oleracea assessed as growth inhibition at 37.5 g of active ingredient/ha administered using post-emergence treatment measured 15 days post treatment protocol under greenhouse conditions; how it was run: as §1
Setaria viridis [9] = experiment: Herbicidal activity against Setaria viridis (green foxtail) assessed as growth inhibition at 75 g of active ingredient/ha administered using post-emergence treatment measured 15 days post treatment protocol under greenhouse conditions; how it was run: as §1
Cerastium arvense [10] = experiment: Herbicidal activity against Cerastium arvense assessed as growth inhibition at 75 g of active ingredient/ha administered using post-emergence treatment measured 15 days post treatment protocol under greenhouse conditions; how it was run: as §1
Eclipta prostrata [11] = experiment: Herbicidal activity against Eclipta prostrata assessed as growth inhibition at 37.5 g of active ingredient/ha administered using post-emergence treatment measured 15 days post treatment protocol under greenhouse conditions; how it was run: as §1
Brassica juncea [12] = experiment: Herbicidal activity against Brassica juncea assessed as growth inhibition at 75 g of active ingredient/ha administered using post-emergence treatment measured 15 days post treatment protocol under greenhouse conditions; how it was run: as §1
Echinochloa crus-galli [13] = experiment: Herbicidal activity against Echinochloa crus-galli (barnyard grass) assessed as growth inhibition at 150 g of active ingredient/ha administered using post-emergence treatment measured 15 days post treatment protocol under greenhouse conditions; how it was run: as §1
Echinochloa crus-galli [14] = experiment: Herbicidal activity against Echinochloa crus-galli (barnyard grass) assessed as growth inhibition at 75 g of active ingredient/ha administered using post-emergence treatment measured 15 days post treatment protocol under greenhouse conditions; how it was run: as §1
Portulaca oleracea [15] = experiment: Herbicidal activity against Portulaca oleracea assessed as growth inhibition at 75 g of active ingredient/ha administered using post-emergence treatment measured 15 days post treatment protocol under greenhouse conditions; how it was run: as §1
Digitaria sanguinalis [16] = experiment: Herbicidal activity against Digitaria sanguinalis (hairy crabgrass) assessed as growth inhibition at 37.5 g of active ingredient/ha administered using post-emergence treatment measured 15 days post treatment protocol under greenhouse conditions; how it was run: as §1
Chenopodium album [17] = experiment: Herbicidal activity against Chenopodium album assessed as growth inhibition at 37.5 g of active ingredient/ha administered using post-emergence treatment measured 15 days post treatment protocol under greenhouse conditions; how it was run: as §1
Brassica juncea [18] = experiment: Herbicidal activity against Brassica juncea assessed as growth inhibition at 37.5 g of active ingredient/ha administered using post-emergence treatment measured 15 days post treatment protocol under greenhouse conditions; how it was run: as §1
Echinochloa crus-galli [19] = experiment: Herbicidal activity against Echinochloa crus-galli (barnyard grass) assessed as growth inhibition at 37.5 g of active ingredient/ha administered using post-emergence treatment measured 15 days post treatment protocol under greenhouse conditions; how it was run: as §1
Setaria viridis [20] = experiment: Herbicidal activity against Setaria viridis (green foxtail) assessed as growth inhibition at 150 g of active ingredient/ha administered using post-emergence treatment measured 15 days post treatment protocol under greenhouse conditions; how it was run: as §1
Digitaria sanguinalis [21] = experiment: Herbicidal activity against Digitaria sanguinalis (hairy crabgrass) assessed as growth inhibition at 75 g of active ingredient/ha administered using post-emergence treatment measured 15 days post treatment protocol under greenhouse conditions; how it was run: as §1
Amaranthus retroflexus [22] = experiment: Herbicidal activity against Amaranthus retroflexus assessed as growth inhibition at 37.5 g of active ingredient/ha administered using post-emergence treatment measured 15 days post treatment protocol under greenhouse conditions; how it was run: as §1
Chenopodium album [23] = experiment: Herbicidal activity against Chenopodium album assessed as growth inhibition at 150 g of active ingredient/ha administered using post-emergence treatment measured 15 days post treatment protocol under greenhouse conditions; how it was run: as §1
Digitaria sanguinalis [24] = experiment: Herbicidal activity against Digitaria sanguinalis (hairy crabgrass) assessed as growth inhibition at 150 g of active ingredient/ha administered using post-emergence treatment measured 15 days post treatment protocol under greenhouse conditions; how it was run: as §1
Cerastium arvense [25] = experiment: Herbicidal activity against Cerastium arvense assessed as growth inhibition at 150 g of active ingredient/ha administered using post-emergence treatment measured 15 days post treatment protocol under greenhouse conditions; how it was run: as §1
Eclipta prostrata [26] = experiment: Herbicidal activity against Eclipta prostrata assessed as growth inhibition at 75 g of active ingredient/ha administered using post-emergence treatment measured 15 days post treatment protocol under greenhouse conditions; how it was run: as §1
Brassica juncea [27] = experiment: Herbicidal activity against Brassica juncea assessed as growth inhibition at 150 g of active ingredient/ha administered using post-emergence treatment measured 15 days post treatment protocol under greenhouse conditions; how it was run: as §1
Amaranthus retroflexus [28] = experiment: Herbicidal activity against Amaranthus retroflexus assessed as growth inhibition at 75 g of active ingredient/ha administered using post-emergence treatment measured 15 days post treatment protocol under greenhouse conditions; how it was run: as §1
Chenopodium album [29] = experiment: Herbicidal activity against Chenopodium album assessed as growth inhibition at 75 g of active ingredient/ha administered using post-emergence treatment measured 15 days post treatment protocol under greenhouse conditions; how it was run: as §1

Measured: growth inhibition (GI)

Cc1nn(-c2cc(NS(C)(=O)=O)c(Cl)cc2Cl)c(=O)n1C(F)F [SULFENTRAZONE]
50%: Setaria viridis [9] | Echinochloa crus-galli [14] | Digitaria sanguinalis [16] | Echinochloa crus-galli [19] | Digitaria sanguinalis [21]
>80%: Senna tora [1] | Senna tora [2] | Cerastium arvense [3] | Senna tora [6] | Brassica juncea [18] | Setaria viridis [20]
<50%: Setaria viridis [5] | Echinochloa crus-galli [13] | Digitaria sanguinalis [24]
100%: all other assays above
